Laboratory results taken from ChEMBL document CHEMBL1828511, “Searching for new NO-donor aspirin-like molecules: Furoxanylacyl derivatives of salicylic acid and related furazans” (Bioorg Med Chem, 2011).
Activity calls are given as the source filed them. The calls are words filed in the database; no cut-off is given here.

Assays:
[1] = Stability of the compound in 0.1 M HCl at pH 1 assessed as compound remaining at 100 uM after 3 hrs by RP-HPLC analysis; assay type: physicochemical; details: read-out: Stability
[2] = Stability of the compound in phosphate buffer at pH 7.4 assessed as half life at 100 uM by RP-HPLC analysis; assay type: physicochemical
Method in brief: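 Compound held at 37 °C, final concentration 100 µM. Aliquots taken over time and analysed by RP-HPLC (C18; acetonitrile/water 55:45 with 0.1% TFA). Pseudo-first-order rate constants and half-lives obtained by fitting remaining ester versus time to one-phase exponential decay.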

[3] = Stability of the compound in human serum assessed as half life at 200 uM by RP-HPLC analysis; assay type: ADME, cell-free
Method in brief: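 Compound added from 10 mM acetonitrile stock to human serum preheated to 37 °C. Disappearance followed by RP-HPLC (C18; acetonitrile/water 55:45, 0.1% TFA). Half-life from pseudo-first-order fit.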

[4] = target: Prostaglandin G/H synthase 1 (Homo sapiens) (UniProt P23219); test: Inhibition of COX1 in human platelets assessed as inhibition of A23187-stimulated TXB2 production at 100 uM pre-incubated for 30 mins before addition of A23187 measured after 10 mins by EIA
Method in brief: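 Washed human platelets (10⁸ cells/mL) incubated 30 min at 37 °C with compound, diluted from 400-fold DMSO stocks. A23187 (2 µM) then added for 10 min at 37 °C, and reaction stopped with methanol. Supernatant TXB2 measured by EIA. % inhibition versus untreated control, after subtracting no-ionophore background.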

[5] = target: T1, Prostaglandin G/H synthase 2 (Homo sapiens) (UniProt P35354); test: Inhibition of COX2 in LPS-stimulated human monocytes assessed as inhibition of arachidonic acid-stimulated PGE2 production at 100 uM pre-incubated for 30 mins before addition of arachidonic acid measured after 15 mins by EIA; assay type: cell-based
T1 sequence (whole entry): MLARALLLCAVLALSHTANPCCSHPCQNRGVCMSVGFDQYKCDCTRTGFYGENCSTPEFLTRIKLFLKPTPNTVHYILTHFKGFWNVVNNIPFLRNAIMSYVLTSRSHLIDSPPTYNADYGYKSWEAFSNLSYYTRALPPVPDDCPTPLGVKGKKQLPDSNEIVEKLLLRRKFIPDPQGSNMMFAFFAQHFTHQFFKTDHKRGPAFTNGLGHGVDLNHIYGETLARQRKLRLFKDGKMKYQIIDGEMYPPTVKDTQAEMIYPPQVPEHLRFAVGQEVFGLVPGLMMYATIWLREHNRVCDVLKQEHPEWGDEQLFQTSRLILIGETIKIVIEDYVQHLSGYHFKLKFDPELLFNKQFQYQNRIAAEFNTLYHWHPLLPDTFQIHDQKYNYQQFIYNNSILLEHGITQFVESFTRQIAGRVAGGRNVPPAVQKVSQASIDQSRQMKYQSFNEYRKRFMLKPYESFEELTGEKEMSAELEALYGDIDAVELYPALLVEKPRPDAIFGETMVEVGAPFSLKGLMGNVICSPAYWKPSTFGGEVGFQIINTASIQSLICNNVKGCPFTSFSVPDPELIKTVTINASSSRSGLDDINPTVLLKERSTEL
Method in brief: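 Human monocytes (10⁶ cells/mL) induced with LPS for 18 h at 37 °C, 5% CO2, then resuspended in FCS-free RPMI-1640. Compound (from 200-fold DMSO stocks) added for 30 min, then arachidonic acid (100 µM) for 15 min. Supernatant PGE2 by EIA. % inhibition versus untreated control, minus no-arachidonate background.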

[6] = Antiaggregatory activity in human platelet rich plasma assessed as inhibition of collagen-induced platelet aggregation at 300 uM preincubated for 10 mins before collagen challenge measured after 10 mins by aggregometry; assay type: functional
Method in brief: (§1)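 PRP from citrated human blood (200g, 20 min). Compound preincubated 10 min, then submaximal collagen (0.8–1.5 µg/mL) added. Light transmission recorded at 37 °C under stirring (1000 rpm) for 10 min. Vehicle 0.5% DMSO. Result is % inhibition versus control. IC50 by nonlinear regression, otherwise % inhibition at 300 µM. At least five experiments.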

Rattus norvegicus [7] = test: Antiinflammatory activity in Wistar rat assessed as inhibition of carrageenan-induced paw edema at dose equimolar to 120 mg/kg aspirin, administered intragastrically immediately after carrageenan challenge measured after 3 hrs by water plethysmometer relative to control; assay type: functional; details: po, route intragastric
Method in brief: (§2)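 Male Wistar rats (180–200 g). Edema induced by intraplantar 0.1 mL of 1% carrageenan in 1% CMC into the right hindpaw. Compounds given intragastrically in 1% CMC (10 mL/kg) immediately afterwards. Aspirin at 120 mg/kg, others equimolar. Paw volume by water plethysmometer before and at 3 h. Reported as % inhibition versus vehicle (=100). Groups of 6–8, mean ± SEM, Dunnett's test.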

Rattus norvegicus [8] = test: Ulcerogenicity in Wistar rat assessed as damage in gastric mucosa-lesion index at dose equimolar to 120 mg/kg aspirin, administered intragastrically after 3 hrs by stereomicroscopy; assay type: toxicity, organism-based; parameters: dose 120 mg/kg, route intragastric; details: in vivo, po
Method in brief: (§3)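 Male Wistar rats (180–200 g), fasted 24 h with water available. Groups of 8–10 given aspirin 120 mg/kg intragastrically, or equimolar doses, in 1% CMC. Killed 3 h later. Glandular mucosa examined under stereomicroscope. Each hemorrhagic lesion scored by greatest length and summed as lesion index. Mean ± SEM, ANOVA with Newman–Keuls test.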

[9] = Antiaggregatory activity in human platelet rich plasma assessed as inhibition of collagen-induced platelet aggregation preincubated for 10 mins before collagen challenge measured after 10 mins by aggregometry; assay type: functional; method in brief: as §1
[10] = Antiaggregatory activity in human platelet rich plasma assessed as inhibition of collagen-induced platelet aggregation preincubated for 10 mins before collagen challenge measured after 10 mins by aggregometry in presence of 50 uM of sGC inhibitor ODQ; assay type: functional
Method in brief: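 Collagen-induced aggregation in human PRP run as in the standard assay, with the sGC inhibitor ODQ (50 µM) present. Compound preincubated 10 min before submaximal collagen (0.8–1.5 µg/mL). Light transmission followed 10 min at 37 °C. At least five experiments.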

Aorta [11] = test: Vasodilatory activity in Wistar rat thoracic aorta assessed as relaxation of L-phenylephrine-induced vasoconstriction; assay type: functional, tissue-based
Method in brief: (§4)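 Rat aortic strips equilibrated 120 min, then contracted with phenylephrine. At plateau, cumulative concentrations of vasodilator added. Tension recorded isometrically. Results given as EC50 ± SE. Where tested, ODQ was added to the bath 5 min before contraction.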

Aorta [12] = test: Vasodilatory activity in Wistar rat thoracic aorta assessed as relaxation of L-phenylephrine-induced vasoconstriction in presence of 1 uM sGC inhibitor ODQ; assay type: functional, tissue-based; method in brief: as §4
Thromboxane A2 receptor = target: T2, Thromboxane A2 receptor (Homo sapiens, UniProt P21731); test: Antagonist activity at thromboxane receptor in human blood assessed as inhibition of U-46619-induced effect; assay type: functional
T2 sequence (P21731 whole entry): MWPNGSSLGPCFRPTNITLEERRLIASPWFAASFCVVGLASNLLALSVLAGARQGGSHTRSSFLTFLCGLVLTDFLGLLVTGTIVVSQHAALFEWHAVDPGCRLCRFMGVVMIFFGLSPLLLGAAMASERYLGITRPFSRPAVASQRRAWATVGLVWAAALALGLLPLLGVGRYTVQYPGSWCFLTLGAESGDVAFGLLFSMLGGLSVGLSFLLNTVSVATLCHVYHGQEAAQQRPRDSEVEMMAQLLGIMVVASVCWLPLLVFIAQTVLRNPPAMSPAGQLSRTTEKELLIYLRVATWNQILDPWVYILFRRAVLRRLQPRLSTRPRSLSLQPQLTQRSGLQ
Method in brief: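 Citrated human blood pretreated with 1 mM acetylsalicylic acid; PRP made by 200g spin for 20 min. PRP incubated with compound or vehicle (0.5% DMSO), then challenged with U-46619 (0.5–2.5 µM). Aggregation recorded as light transmission at 37 °C with stirring. At least four experiments per compound.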

Rattus norvegicus [13] = test: Antiinflammatory activity in Wistar rat assessed as inhibition of carrageenan-induced paw edema at 120 mg/kg, administered intragastrically immediately after carrageenan challenge measured after 3 hrs by water plethysmometer relative to control; assay type: functional; details: po, route intragastric; method in brief: as §2
[14] = Stability of the compound in phosphate buffer at pH 7.4 assessed as compound remaining at 100 uM after 3 hrs by RP-HPLC analysis; assay type: physicochemical; details: read-out: Stability
Method in brief: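 Each compound was incubated in pH 7.4 aqueous buffer at a final 100 µM and held at 37 ± 0.5 °C. Aliquots taken at timed intervals were run on RP-HPLC (C18; acetonitrile/water 55:45 with 0.1% TFA; 1.2 mL/min), calibrated linearly over 1–200 µM. Remaining ester versus time was fitted to one-phase exponential decay.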

Rattus norvegicus [15] = test: Ulcerogenicity in Wistar rat assessed as damage in gastric mucosa-lesion index at 120 mg/kg, administered intragastrically after 3 hrs by stereomicroscopy; assay type: toxicity, organism-based; parameters: dose 120 mg/kg, route intragastric; details: in vivo, po; method in brief: as §3

Prostaglandin G/H synthase 1 (Homo sapiens), sequence (P23219 whole entry): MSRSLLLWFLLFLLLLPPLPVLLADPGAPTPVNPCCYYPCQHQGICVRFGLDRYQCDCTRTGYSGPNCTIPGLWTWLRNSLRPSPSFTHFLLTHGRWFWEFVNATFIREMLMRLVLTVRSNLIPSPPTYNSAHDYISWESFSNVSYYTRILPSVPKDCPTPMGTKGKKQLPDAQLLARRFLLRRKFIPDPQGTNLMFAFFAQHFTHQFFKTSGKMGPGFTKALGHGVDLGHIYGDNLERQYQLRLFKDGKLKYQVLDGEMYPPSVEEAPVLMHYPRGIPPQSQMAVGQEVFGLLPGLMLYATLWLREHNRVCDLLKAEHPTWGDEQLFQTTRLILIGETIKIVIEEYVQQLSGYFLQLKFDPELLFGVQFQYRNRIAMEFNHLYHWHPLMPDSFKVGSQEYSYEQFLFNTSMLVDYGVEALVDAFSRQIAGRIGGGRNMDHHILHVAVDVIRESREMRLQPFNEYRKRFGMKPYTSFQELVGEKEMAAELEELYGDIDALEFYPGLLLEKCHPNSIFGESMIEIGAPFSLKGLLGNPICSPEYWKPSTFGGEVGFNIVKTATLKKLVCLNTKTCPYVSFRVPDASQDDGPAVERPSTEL

Structure (SMILES) | remaining at 3 h, 100 µM [1] [%] | half-life at 100 µM [2] [min] | half-life at 200 µM [3] [min] | inhibition [4] | inhibition [5] | IC50 [9] [µM] | IC50 [10] [µM] | EC50 (Aorta [11]) [µM] | EC50 (Aorta [12]) [µM] | IC50 (Thromboxane A2 receptor) [µM] | inhibition at 300 µM [6] [%] | inhibition in vivo (Rattus norvegicus [7]) [%] | UI (Rattus norvegicus [8]) [mm] | Activity (Aorta [11]) | inhibition in vivo at 120 mg/kg (Rattus norvegicus [13]) [%] | remaining at 3 h, 100 µM [14] [%] | UI (Rattus norvegicus [15]) [mm] | inhibition in vivo at 120 mg/kg (Rattus norvegicus [7]; dose 120 mg/kg) [%]
N#Cc1nonc1CSCC(=O)Oc1ccccc1C(=O)O | 96 | 38 | 14 | inactive | inactive |  |  |  |  |  | 36 | 38.9 | 0.2 |  |  |  |  | 
O=C(CCOc1no[n+]([O-])c1S(=O)(=O)c1ccccc1)Oc1ccccc1C(=O)O | 96 | 360 | 30 | inactive | inactive | 7.8 | 152 | 0.014 | 0.97 |  |  | 49.6 | 0.4 | Dose-dependent effect |  |  |  | 
O=C(CCOc1nonc1-c1ccccc1)Oc1ccccc1C(=O)O | 98 | 318 | 40 | inactive | inactive |  |  |  |  |  | 12 | 38.6 | 1.2 |  |  |  |  | 
O=C(CCOc1no[n+]([O-])c1-c1ccccc1)Oc1ccccc1C(=O)O | 98 | 288 | 35 | inactive | inactive |  |  | 11 |  |  | 17 | 37.6 | 0.3 | Dose-dependent effect |  |  |  | 
O=C(CCOc1nonc1S(=O)(=O)c1ccccc1)Oc1ccccc1C(=O)O | 97 | 370 | 35 | inactive | inactive |  |  |  |  |  | 2.6 | 38.8 | 0.3 |  |  |  |  | 
CC(=O)Oc1ccccc1C(=O)O [ASPIRIN] | 90 |  | 63 |  |  | 54 |  |  |  |  |  |  |  |  | 43 | 90 | 50 | 
O=C(O)c1ccccc1O [SALICYLIC ACID] |  |  |  |  |  |  |  |  |  |  |  |  | 1.1 |  |  |  |  | 36.8

Continued, in another order:

remaining at 3 h, 100 µM [1] [%] | half-life at 100 µM [2] [min] | half-life at 200 µM [3] [min] | inhibition [4] | inhibition [5] | IC50 [9] [µM] | IC50 [10] [µM] | EC50 (Aorta [11]) [µM] | EC50 (Aorta [12]) [µM] | IC50 (Thromboxane A2 receptor) [µM] | Structure (SMILES) | inhibition at 300 µM [6] [%] | inhibition in vivo (Rattus norvegicus [7]) [%] | UI (Rattus norvegicus [8]) [mm] | Activity (Aorta [11]) | inhibition in vivo at 120 mg/kg (Rattus norvegicus [13]) [%] | remaining at 3 h, 100 µM [14] [%] | UI (Rattus norvegicus [15]) [mm] | inhibition in vivo at 120 mg/kg (Rattus norvegicus [7]; dose 120 mg/kg) [%]
96 | 33 | 13 | inactive | inactive | 7.3 | 88 | 0.04 | 2.4 |  | N#Cc1c(CSCC(=O)Oc2ccccc2C(=O)O)no[n+]1[O-] |  | 54.9 | 1.2 | Dose-dependent effect |  |  |  | 
97 | 50 | 27 | inactive | inactive | 144 |  |  |  | 39 | NC(=O)c1nonc1CSCC(=O)Oc1ccccc1C(=O)O |  | 39.6 | 0.3 |  |  |  |  | 
97 | 45 | 27 | inactive | inactive | 66 | 59 | 23 |  | 38 | NC(=O)c1c(CSCC(=O)Oc2ccccc2C(=O)O)no[n+]1[O-] |  | 39.4 |  | Dose-dependent effect |  |  |  | 
